These results are taken from ChEMBL document CHEMBL4813976, “Rational drug design of benzothiazole-based derivatives as potent signal transducer and activator of transcription 3 (STAT3) signaling pathway inhibitors” (Eur J Med Chem, 2021).

In general, IC50 refers to the concentration at which inhibition is half-maximal. In general, Kd refers to the constant that tells how readily two partners part at equilibrium.

The test system of one test is HEL. The test can be described thus: Antiproliferative activity against human HEL cells harboring JAK2 V617F mutant assessed as inhibition of cell growth incubated for 72 hrs by MTT assay. It is filed as functional, cell-based. In outline:
(§1)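 MTT proliferation assay; MDA-MB-468 grown in DMEM/F-12 and HEL in high-glucose DMEM, each with 10% FBS and penicillin/streptomycin, at 37 °C under 5% CO₂. IC50 given as mean ± SD of at least three independent experiments.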

Test [1] concerns the target T1, Signal transducer and activator of transcription 3 (Homo sapiens, UniProt P40763). The test can be described thus: Displacement of 5'-FAM-GpYLPQTV-NH2 from His-tagged STAT3-SH2 domain (127 to 722 residues) (unknown origin) assessed as binding rate at 100 uM […] by fluorescence polarization assay. Particulars: time 90.0 min. On the technique in general: In fluorescence polarisation assays a small probe gives low polarisation when free and higher when bound to something large.

The subject of a further test is MCF7. Description: Antiproliferative activity against human MCF7 cells expressing low levels of STAT3 assessed as inhibition of cell growth incubated for 72 hrs by MTT assay. The test is classed as functional, cell-based. The note with it: MCF7, 72 h. The gist of the method: (§2)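 MTT proliferation assay on MCF-7 and MDA-MB-453 cells; IC50 given as mean ± SD of at least two independent experiments.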

In test [2] the target is T1, Signal transducer and activator of transcription 3. The test can be described thus: Displacement of 5'-FAM-GpYLPQTV-NH2 from His-tagged STAT3-SH2 domain (127 to 722 residues) (unknown origin) assessed as binding rate at 50 uM […] by fluorescence polarization assay. Particulars: time 90.0 min.
For test [3] the target is unchanged. The test can be described thus: Displacement of 5'-FAM-GpYLPQTV-NH2 from His-tagged STAT3-SH2 domain (127 to 722 residues) (unknown origin) assessed as binding rate at 20 uM […] by fluorescence polarization assay. The note with it: time 90.0 min.
The target is the same in test [4]. Description: Binding affinity to His-tagged STAT3-SH2 domain (127 to 722 residues) (unknown origin) by surface plasmon resonance analysis. In outline:
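SPR on a Biacore T200 with STAT3 SH2 domain. Analytes were run as concentration series, and KD was taken as the equilibrium constant.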

Another test relates to MDA-MB-453. The test can be described thus: Antiproliferative activity against human MDA-MB-453 cells expressing low levels of STAT3 assessed as inhibition of cell growth incubated for 72 hrs by MTT assay. It is filed as functional, cell-based. The note with it: MDA-MB-453, 72 h. In outline:
as §2
(Tetrazolium dyes change colour on reduction, which living cells bring about.)

Test [5] has as its target T1, Signal transducer and activator of transcription 3. Description: Inhibition of IL-6 induced STAT3 transcriptional activity in human HepG2 cells incubated for 1 hr followed by stimulation with IL-6 for 5.5 hrs by luciferase reporter gene assay. It is filed as cell-based. In outline: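 STAT3-dependent luciferase reporter assay in HepG2 cells with IL-6 stimulation; IC50 given as mean ± SD of at least three independent experiments.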
In general terms: Reporter assays use an easily measured gene product as a stand-in for the process of interest.

In another test the test system is MDA-MB-468. Description: Antiproliferative activity against human MDA-MB-468 cells overexpressing STAT3 assessed as inhibition of cell growth incubated for 72 hrs by MTT assay. It is filed as functional, cell-based. Particulars: MDA-MB-468, 72 h. The gist of the method: as §1

T1 sequence (P40763 whole entry, the tested form may be a part): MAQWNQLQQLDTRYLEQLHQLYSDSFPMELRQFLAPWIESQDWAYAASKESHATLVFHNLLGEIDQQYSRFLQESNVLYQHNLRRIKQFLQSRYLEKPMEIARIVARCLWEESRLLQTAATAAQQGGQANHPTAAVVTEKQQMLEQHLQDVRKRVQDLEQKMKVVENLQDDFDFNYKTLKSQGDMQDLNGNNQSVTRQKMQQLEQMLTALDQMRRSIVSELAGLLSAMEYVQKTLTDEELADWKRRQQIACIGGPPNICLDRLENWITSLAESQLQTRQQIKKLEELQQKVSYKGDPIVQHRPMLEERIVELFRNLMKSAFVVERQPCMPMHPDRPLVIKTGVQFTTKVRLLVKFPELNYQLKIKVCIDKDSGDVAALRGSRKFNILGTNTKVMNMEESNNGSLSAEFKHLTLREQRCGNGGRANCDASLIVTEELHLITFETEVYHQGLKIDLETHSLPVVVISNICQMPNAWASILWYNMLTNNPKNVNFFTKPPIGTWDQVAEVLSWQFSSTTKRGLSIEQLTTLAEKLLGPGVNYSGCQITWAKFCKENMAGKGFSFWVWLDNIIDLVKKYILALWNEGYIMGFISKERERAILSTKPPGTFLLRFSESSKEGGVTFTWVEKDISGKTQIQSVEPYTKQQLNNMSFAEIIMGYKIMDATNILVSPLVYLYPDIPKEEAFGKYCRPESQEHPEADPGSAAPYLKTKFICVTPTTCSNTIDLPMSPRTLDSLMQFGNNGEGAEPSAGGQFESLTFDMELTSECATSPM

For the compound `O=[N+]([O-])c1ccc2c(c1)S(=O)(=O)C=C2`, the IC50 in the test with HEL worked out at 1.59 µM; in the test on MCF7, 1.7 µM; in the test on MDA-MB-453 it was 4.4 µM. Moreover, the figures for the Activity in test [1], in test [2] and in [3] were 95%, 71.1% and 62.3%, respectively. Besides, the affinity in test [4], expressed as Kd, was 1.53 µM.

For the compound `CCCC(C)Oc1ccc(C(=O)Nc2ccc3nc(SCC(=O)N[C@@H](C)c4ccccc4)sc3c2)cc1Cl` (stereo partly drawn), the IC50 in [5] is over 10 µM.

As to `COc1ccc([C@H](C)NC(=O)CSc2nc3ccc(NC(=O)c4ccc(OCCN5CCCC5)c(C)c4OC)cc3s2)cc1`, the IC50 with HEL stood at 10.4 µM; in the test with MDA-MB-468, 3.36 µM; in test [5], 1.03 µM.

As to `COc1ccc([C@H](C)NC(=O)COc2nc3ccc(NC(=O)c4ccc(OC)c(C)c4OC)cc3s2)cc1`, inhibition in test [5] was half-maximal at 8.86 µM (IC50).

For `CCCC(C)Oc1ccc(C(=O)Nc2ccc3nc(SCC(=O)N[C@@H](C)c4cccc(O)c4)sc3c2)c(OC)c1C` (stereo partly drawn), the figures for the half-maximal inhibitory concentration (IC50) (in the test on HEL; in the test with MDA-MB-468; in [5]) were 0.62 µM, 2.24 µM and 0.15 µM, respectively.

Take `N#CC[C@H](C1CCCC1)n1cc(-c2ncnc3[nH]ccc23)cn1` [RUXOLITINIB]: the IC50 in the test on HEL is 1.4 µM; with MDA-MB-468 it was over 20 µM.

Take `NS(=O)(=O)c1cccc2c1C(=O)c1cccc(O)c1C2=O`: the concentration for half-maximal inhibition (IC50) is 1.46 µM in the test with HEL, 0.73 µM in the test on MDA-MB-468 and 0.098 µM in test [5].

With `CCCC(C)Oc1ccc(C(=O)Nc2ccc3nc(SCC(=O)N[C@@H](C)c4ccccc4)sc3c2)cc1` (stereo partly drawn), the results for the half-maximal inhibitory concentration (IC50) (in the test with HEL; in the test with MDA-MB-468; in test [5] (hepg2)) were over 10 µM, 2.21 µM and 1.6 µM, respectively.

In turn, `CCCC(C)Oc1ccc(C(=O)Nc2ccc3nc(SCC(=O)N[C@@H](C)c4ccccc4)sc3c2)cc1CC` (stereo partly drawn) showed an IC50 in test [5] of over 10 µM.

In [5], `CCC[C@@H](C)Oc1ccc(C(=O)Nc2ccc3nc(SCC(=O)N[C@@H](C)c4ccccc4)sc3c2)cc1C` showed an IC50 of 0.9 µM.

Turning to `CCCC(C)Oc1ccc(C(=O)Nc2ccc3nc(SCC(=O)N[C@@H](C)c4ccccc4)sc3c2)cc1C(F)(F)F` (stereo partly drawn), in test [5], the 50% inhibitory concentration (IC50) is over 10 µM.

In the case of `COc1ccc([C@H](C)NC(=O)CSc2nc3ccc(NC(=O)c4ccc(OCC(C)C)c(C)c4OC)cc3s2)cc1`, the IC50 was found to be 2.05 µM with HEL, 2.02 µM in the test with MDA-MB-468 and 0.2 µM in test [5].

As to `CCCC(C)Oc1ccc(C(=O)Nc2ccc3nc(SCC(=O)N[C@@H](C)c4ccccc4)sc3c2)c(C)c1C` (stereo partly drawn), the IC50 with HEL turned out to be 0.93 µM; with MDA-MB-468, 0.81 µM; in [5] it was 0.46 µM.

Turning to `COc1ccc([C@H](C)NC(=O)CSc2nc3ccc(NC(=O)c4ccc(OCCN(C)C)c(C)c4OC)cc3s2)cc1`, the half-inhibitory concentration (IC50) came out at 4.98 µM with HEL, 6.57 µM in the test with MDA-MB-468 and 0.52 µM in test [5].

For the compound `CCCC(C)Oc1ccc(C(=O)Nc2ccc3nc(SCC(=O)N[C@@H](C)c4ccccc4)sc3c2)c(OC)c1` (stereo partly drawn), the midpoint of inhibition in test [5], the IC50, lay at 2.2 µM.

Take `CCCC(C)Oc1ccc(C(=O)Nc2ccc3nc(SCC(=O)N[C@@H](C)c4ccccc4O)sc3c2)c(OC)c1C` (stereo partly drawn): the figures for the 50% inhibitory concentration (IC50) (in the test on HEL; with MDA-MB-468; in test [5]) were 0.97 µM, 0.59 µM and 0.17 µM, respectively.

Regarding `COCCOc1ccc(C(=O)Nc2ccc3nc(SCC(=O)N[C@@H](C)c4ccc(OC)cc4)sc3c2)c(OC)c1C`, the figures for the 50% inhibitory concentration (IC50) (with HEL; in the test on MDA-MB-468; in test [5]) were 1.44 µM, 1.16 µM and 0.26 µM, respectively.

Consider `COc1ccc([C@H](C)NC(=O)CSc2nc3ccc(NC(=O)c4ccc(OCCN5CCOCC5)c(C)c4OC)cc3s2)cc1`, for which the IC50 turned out to be 3.38 µM with HEL, 1.77 µM in the test on MDA-MB-468 and 0.24 µM in test [5].

As for `COc1ccc([C@H](C)NC(=O)CSc2nc3ccc(NC(=O)c4ccc(OC(C)C)c(C)c4OC)cc3s2)cc1`, the half-inhibitory concentration (IC50) with HEL was 1.29 µM; in the test on MDA-MB-468, 1.81 µM; in test [5], 0.22 µM.

For the compound `CCCC(C)Oc1ccc(C(=O)Nc2ccc3nc(SCC(=O)N[C@@H](C)c4ccc(O)cc4)sc3c2)c(OC)c1C` (stereo partly drawn), the IC50 with HEL came to 0.68 µM; with MDA-MB-468 it was 0.7 µM; in test [5], 0.2 µM.

In test [5], `CCCC(C)Oc1ccc(C(=O)Nc2ccc3nc(SCC(=O)N[C@@H](C)c4ccccc4)sc3c2)c(F)c1` (stereo partly drawn) returned a concentration for half-maximal inhibition (IC50) of over 10 µM.

As for `CCCC(C)Oc1ccc(C(=O)Nc2ccc3nc(SCC(=O)N[C@@H](C)c4ccccc4)sc3c2)cc1F` (stereo partly drawn), the half-maximal inhibitory concentration (IC50) in [5] was over 10 µM.

On to `CCCC(C)Oc1ccc(C(=O)Nc2ccc3nc(SCC(=O)N[C@@H](C)c4ccccc4)sc3c2)cc1C#N` (stereo partly drawn), for which the half-inhibitory concentration (IC50) in test [5] is over 10 µM.

Regarding `CCCC(C)Oc1ccc(C(=O)Nc2ccc3nc(SCC(=O)N[C@@H](C)c4ccccc4)sc3c2)c(F)c1F` (stereo partly drawn), the 50% inhibitory concentration (IC50) in [5] was over 10 µM.

In the case of `CCC[C@H](C)Oc1ccc(C(=O)Nc2ccc3nc(SCC(=O)N[C@@H](C)c4ccccc4)sc3c2)cc1C`, half-maximal inhibition in test [5] (IC50) was put at 1.2 µM.

With `CCCC(C)Oc1ccc(C(=O)Nc2ccc3nc(SCC(=O)N[C@@H](C)c4ccccc4)sc3c2)cc1Br` (stereo partly drawn), the midpoint of inhibition in test [5], the IC50, lay at 2.15 µM.

Compound `CCCC(C)Oc1ccc(C(=O)Nc2ccc3nc(SCC(=O)N[C@@H](C)c4ccccc4)sc3c2)c(Cl)c1` (stereo partly drawn) came in with a 50% inhibitory concentration (IC50) in [5] of 1.34 µM.

Consider `Cc1cc(Nc2nc(N[C@@H](C)c3ncc(F)cn3)ncc2Cl)[nH]n1` [AZD-1480], for which the results for the IC50 with HEL and in the test with MDA-MB-468 were 0.73 µM and 5.87 µM, respectively.

`CCCC(C)Oc1ccc(C(=O)Nc2ccc3nc(SCC(=O)N[C@@H](C)c4cccc(OC)c4)sc3c2)c(OC)c1C` (stereo partly drawn): the half-inhibitory concentration (IC50) with HEL worked out at 0.87 µM; with MDA-MB-468, 0.5 µM; in test [5], 0.27 µM.

In the case of `COc1ccc([C@H](C)NC(=O)CSc2nc3ccc(NC(=O)c4ccc(OC)c(C)c4OC)cc3s2)cc1`, the results for the IC50 (in the test with HEL; in the test with MDA-MB-468; in [5]) were 1.34 µM, 2.05 µM and 0.12 µM, respectively.

On to `COc1ccc([C@H](C)NC(=O)CNc2nc3ccc(NC(=O)c4ccc(OC)c(C)c4OC)cc3s2)cc1`, for which the IC50 in test [5] turned out to be 1.49 µM.

In the case of `CCCC(C)Oc1ccc(C(=O)Nc2ccc3nc(SCC(=O)N[C@@H](C)c4ccccc4)sc3c2)cc1C` (stereo partly drawn), the concentration for half-maximal inhibition (IC50) with HEL was over 10 µM; with MDA-MB-468, 0.73 µM; in [5], 0.95 µM.

Regarding `CCCc1cc(C(=O)Nc2ccc3nc(SCC(=O)N[C@@H](C)c4ccccc4)sc3c2)ccc1OC(C)CCC` (stereo partly drawn), the half-maximal inhibitory concentration (IC50) in test [5] is over 10 µM.

For `CCCC(C)Oc1ccc(C(=O)Nc2ccc3nc(SCC(=O)N[C@@H](C)c4ccccc4)sc3c2)cc1OC` (stereo partly drawn), in test [5], the IC50 was found to be 1.42 µM.

In test [5], `CCCC(C)Oc1ccc(C(=O)Nc2ccc3nc(SCC(=O)N[C@@H](C)c4ccccc4)sc3c2)c(C)c1` (stereo partly drawn) registered a half-inhibitory concentration (IC50) of 2.72 µM.
